Results reported in ChEMBL document CHEMBL1150767, “4-N-, 4-S-, and 4-O-chloroquine analogues: influence of side chain length and quinolyl nitrogen pKa on activity vs chloroquine resistant malaria” (J Med Chem, 2008).

Experiments:
Plasmodium falciparum [1] = assay: Antimalarial activity against chloroquine-sensitive Plasmodium falciparum HB3 after 72 hrs by SYBR green assay; format: functional, organism-based; conditions: HB3, 72 h
Outline: (§1)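 Sorbitol-synchronized P. falciparum cultures (>95% rings) at 0.5% parasitemia, 1% hematocrit final, exposed to drug dilutions in complete medium 72 h at 37°C; SYBR Green I added, 1 h at 37°C, fluorescence read at 530 nm (490 nm excitation). Each dilution in triplicate; IC50 averaged over at least two separate assays.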

Plasmodium falciparum [2] = assay: Antimalarial activity against chloroquine-resistant Plasmodium falciparum Dd2 after 72 hrs by SYBR green assay; format: functional, organism-based; conditions: Dd2, 72 h; outline: as §1
Plasmodium falciparum [3] = assay: Selectivity for chloroquine-resistant Plasmodium falciparum Dd2 over chloroquine-sensitive Plasmodium falciparum HB3 as IC50 ratio by SYBR green assay; format: functional
Plasmodium falciparum [4] = assay: Antimalarial activity against chloroquine-sensitive Plasmodium falciparum GCO3 after 72 hrs by SYBR green assay; format: functional, organism-based; conditions: GCO3, 72 h; outline: as §1
Plasmodium falciparum [5] = assay: Antimalarial activity against chloroquine-resistant Plasmodium falciparum FCB after 72 hrs by SYBR green assay; format: functional, organism-based; outline: as §1
Plasmodium falciparum [6] = assay: Selectivity for chloroquine-resistant Plasmodium falciparum FCB over chloroquine-sensitive Plasmodium falciparum GCO3 as IC50 ratio by SYBR green assay; format: functional
Plasmodium falciparum [7] = assay: Selectivity for chloroquine-resistant Plasmodium falciparum Indochina I over chloroquine-sensitive Plasmodium falciparum Haiti 135 as IC50 ratio by [3H]hypoxanthine uptake; format: functional
[8] = Binding affinity to mu dimeric heme in aqueous solution at pH 7.5
Outline: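 Hemin first converted to μ-oxo dimer in mild alkaline solution, then titrated to pH 7.5 with Hepes buffer. Heme titrated with increasing drug (0 – 50 μM); absorbance at 402 nm recorded after each addition. Solvent-only titration served as control. Ka derived from ΔAbs402 plots by Scatchard analysis.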

[9] = Inhibition of haemozoin formation at pH 5.2 after 18 hrs; format: functional
Outline: (§2)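 Cell-free β-hematin formation in 1 mL containing lecithin (2 μg/ml final), hematin (100 μM final), 0.1 M HCl, propionate buffer at stated pH, and drug (0-1000 μM). Triplicates shaken at 37°C for 18 h. Pellets washed with pH 9.0 bicarbonate to remove uncrystallized heme, dried, dissolved in 0.1 M NaOH, and quantified by absorbance at 402 nm against a heme calibration curve.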

[10] = Inhibition of haemozoin formation at pH 5.6 after 18 hrs; format: functional; outline: as §2
Plasmodium falciparum [11] = assay: Drug accumulation in digestive vacuole of chloroquine-resistant Plasmodium falciparum assessed as vacuolar accumulation ratio at pH 5.2; format: ADME, organism-based
Outline: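 Calculated with the Henderson–Hasselbach equation from compound pKa values, taking cytosolic pH 7.4 and DV pH 5.2 for CQR parasites. Experimental pKa came from titrating 10 mM drug in water with 0.1 M NaOH at room temperature, using second-derivative inflection points, three determinations averaged.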

Plasmodium falciparum [12] = assay: Drug accumulation in digestive vacuole of chloroquine-sensitive Plasmodium falciparum assessed as vacuolar accumulation ratio at pH 5.6; format: ADME, organism-based
Outline: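 Calculated, not measured: Henderson–Hasselbach equation with cytosolic pH 7.4 and digestive vacuole pH 5.6 (CQS), using experimental pKa values.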

Plasmodium falciparum [13] = assay: Antimalarial activity against chloroquine-sensitive Plasmodium falciparum NF54 by [3H]hypoxanthine uptake; format: functional, organism-based
Plasmodium falciparum [14] = assay: Antimalarial activity against chloroquine-resistant Plasmodium falciparum K1 by [3H]hypoxanthine uptake; format: functional, organism-based
Plasmodium falciparum [15] = assay: Selectivity for chloroquine-resistant Plasmodium falciparum K1 over chloroquine-sensitive Plasmodium falciparum NF54 as IC50 ratio by [3H]hypoxanthine uptake; format: functional

Compound	IC50 (Plasmodium falciparum [1]) [µM]	IC50 (Plasmodium falciparum [2]) [µM]	Ratio IC50 (Plasmodium falciparum [3])	IC50 (Plasmodium falciparum [4]) [µM]	IC50 (Plasmodium falciparum [5]) [µM]	Ratio IC50 (Plasmodium falciparum [6])	Ratio IC50 (Plasmodium falciparum [7])	Ka [8]	logKA [8]	IC50 [9] [µM]	IC50 [10] [µM]	Activity (Plasmodium falciparum [11])	Activity (Plasmodium falciparum [12])	IC50 (Plasmodium falciparum [13]) [µM]	IC50 (Plasmodium falciparum [14]) [µM]	Ratio IC50 (Plasmodium falciparum [15])
CCN(CC)CCCCCNc1ccnc2cc(Cl)ccc12	0.029	0.357	12.3	0.066	0.509	7.17	9.67									
CCN(CC)CCCCOc1ccnc2cc(Cl)ccc12	2.92	1.18	0.404	1.66	1.1	0.663		8.82 ×10⁴ /M	5	> 1000	> 1000	190	67			
CCNCCNc1ccnc2cc(Cl)ccc12	0.012	0.081	6.75	0.012	0.089	7.42								0.021	0.133	1.25
CCN(CC)CC(CN(CC)CC)Oc1ccnc2cc(Cl)ccc12	1.49	1.29	0.866	2.25	3.83	1.7										
CCN(CC)CCCCCCOc1ccnc2cc(Cl)ccc12	3.06	4.16	1.36	2.27	1.19	0.524										
CCN(CC)CCNc1ccnc2cc(Cl)ccc12	0.013	0.026	2	0.013	0.03	2.3	0.714							0.021		2.33
CCN(CC)CCSc1ccnc2cc(Cl)ccc12	9.53	5.5	0.577	5.74	6.02	1.04										
CCN(CC)CCCC(CCCN(CC)CC)Oc1ccnc2cc(Cl)ccc12	0.094	0.409	4.35	0.074	0.352	4.75		3.47 ×10⁴ /M	4.5	199	687	79000	5000			
CCN(CC)CCCOc1ccnc2cc(Cl)ccc12	5.1	2.8	0.549	2.34	2.33	0.996										
CCN(CC)CCCC(C)Nc1ccnc2cc(Cl)ccc12 (stereo unspecified) [CHLOROQUINE]										35	16	23000	3700			
CCN(CC)CCCCCCNc1ccnc2cc(Cl)ccc12	0.097	0.085	0.876	0.016	0.102	6.38	11.2									
CCNCCCCCCNc1ccnc2cc(Cl)ccc12	0.019	0.982	31.3	0.052	0.987	10										
CCN(CC)CCCCNc1ccnc2cc(Cl)ccc12	0.012	0.199	16.6	0.049	0.181	3.69	10.2	1.65 ×10⁵ /M	5.2	24	12	23000	3700			
CCNCCCCCNc1ccnc2cc(Cl)ccc12	0.021	0.786	37.4	0.062	1.27	20.5										
CCNCCCCNc1ccnc2cc(Cl)ccc12	0.018	0.649	36.1	0.026	0.854	32.8										
CCNCCCNc1ccnc2cc(Cl)ccc12	0.007	0.115	16.4	0.02	0.085	4.25								0.015	0.365	24.3
CCN(CC)CCCSc1ccnc2cc(Cl)ccc12	5.6	2.66	0.475	3.46	1.61	0.465										
CCN(CC)CCCCCSc1ccnc2cc(Cl)ccc12	2.33	1.08	0.464	1.61	0.814	0.506										
CCN(CC)CCOc1ccnc2cc(Cl)ccc12	5.8	4.57	0.788	5.29	5.08	0.96										
CCN(CC)CCCNc1ccnc2cc(Cl)ccc12		0.026	4.33	0.007	0.029	4.14	1.2							0.018	0.06	3.33
CCN(CC)CCCCCCSc1ccnc2cc(Cl)ccc12	6.02	4.11	0.683	4.45	3.3	0.742										
CCN(CC)CCCCC(CCCCN(CC)CC)Oc1ccnc2cc(Cl)ccc12	0.073	0.316	4.31	0.045	0.604	13.4										
CCN(CC)CCCCSc1ccnc2cc(Cl)ccc12	7.39	4.44	0.601	5.63	3.5	0.622		8.22 ×10⁴ /M	4.9	216	155	170	64			
CCN(CC)CCCCCOc1ccnc2cc(Cl)ccc12	1.87	1.01	0.54	1.49	0.93	0.624										
